From paper PMC7254805 (ACS Omega, 2020) come the findings set out here.

One series has as its target HCV NS3/4A protease (Hepatitis C virus, UniProt P26662). The experiment in a line: HCV NS3/4A protease fluorimetric activity assay. Format: biochemical. The method in brief: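 Purified single-chain NS3/4A (scNS3/4A, 0.1 μM) is pre-incubated with test compound, then purified EGFP-NS5A/B-CBD fusion substrate (0.5 μM) is added for 1 h at 37 °C. Cellulose slurry stops the reaction; after centrifugation, supernatant fluorescence is read at 484/538 nm. Compounds are screened at 50 μM, with dose response over 10–100 μM. Activity is relative to a no-compound reaction (100%); telaprevir is the positive control.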

In series [1] the test system is BALB/c mice. The experiment in a line: Acute oral toxicity in mice. The format is in vivo. Particulars: for maximum acute tolerance dose: BALB/c mice.
In series [2] the test system is BALB/c mice. Description: Sub-acute. Format: in vivo. The method in brief: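 Sub-acute oral toxicity per OECD 407 in BALB/c mice. Test compounds are given orally daily for 28 consecutive days at 1000 or 500 mg/kg b. wt/day, in water or PEG-400. Vehicle controls receive water or PEG-400 at 200 μL/day/mouse. Body weight, food and water intake, behaviour and toxicity signs are recorded. Liver sections (5 μm) are H&E-stained for light microscopy.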

The nature of series [3]: Oral bioavailability in mice, plasma RP-HPLC. The format is in vivo, BALB/c mice.
A short description of a further series: Aqueous solubility. The format is physicochemical. To be noted: water.
A further series deals with trypsin (Sus scrofa, UniProt P00761). Description: Cellular serine protease. The format is biochemical. To be noted: up to 250 μM. The method in brief: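 Trypsin is pre-incubated with increasing test compound concentrations, then FITC-labelled casein substrate is added for 1 h at 37 °C. The reaction is stopped with trichloroacetic acid (6.1 N) and centrifuged. Supernatant fluorescence is read at excitation 485 nm and emission 538 nm. Activity is expressed relative to a no-compound reaction (100%); G. max trypsin inhibitor is the positive control.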
Sequence of trypsin (P00761 9-231): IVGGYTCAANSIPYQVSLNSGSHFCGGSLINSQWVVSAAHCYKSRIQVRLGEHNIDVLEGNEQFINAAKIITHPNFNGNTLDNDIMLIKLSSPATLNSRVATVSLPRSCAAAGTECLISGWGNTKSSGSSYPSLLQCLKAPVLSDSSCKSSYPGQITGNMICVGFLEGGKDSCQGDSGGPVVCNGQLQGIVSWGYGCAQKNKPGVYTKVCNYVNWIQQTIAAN

Another series has as its system Huh7.5 cells. The experiment in a line: Cell viability MTT assay. Format: cell-based. To be noted: up to 5 mM. In a few lines: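 Huh7.5 cells are seeded at 2 × 10^4 per well in DMEM with 10% serum and incubated overnight at 37 °C. After 12 h, cells are treated with a range of test compound concentrations, and viability is read by MTT. Untreated cells serve as control. Data are mean ± SD of three independent experiments; CC50 is taken from the dose response.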
A general note: Tetrazolium dyes change colour on reduction, which living cells bring about.

Series [4] has as its system Huh7 cells harboring HCV monocistronic replicon genotype 2a (Rep2a). Description: HCV replication assay in Rep2a cell line. Format: cell-based, HCV genotype 2a. Particulars: at 250 μM, compared with Telaprevir.
Setting [5] is: BALB/c, mouse, plasma, po, 500 mg/kg.

In brackets after ≈: the same amount, converted by molar mass. Entries after “also recorded” stand apart in the source; their conditions may differ.

Sequence of HCV NS3/4A protease (P26662 1027-1208, other chains not shown): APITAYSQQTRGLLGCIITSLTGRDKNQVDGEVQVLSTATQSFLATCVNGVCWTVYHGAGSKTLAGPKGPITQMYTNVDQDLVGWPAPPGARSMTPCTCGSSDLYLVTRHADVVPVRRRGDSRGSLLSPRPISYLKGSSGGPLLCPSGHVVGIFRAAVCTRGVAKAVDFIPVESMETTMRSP

The term IC50 denotes the concentration that gives 50% inhibition. High values mean a need for much substance, low ones inhibition by little substance. As usually defined, the solubility is how much of the substance goes into solution per volume. A high value points to a readily soluble substance. As to `COC[C@@H](Cc1ccc(OC)c(OC)c1)[C@@H](COC)Cc1ccc(OC)c(OC)c1` [phyllanthin, reference compound], the IC50 against HCV NS3/4A protease was about 50 µM. The death of mice in the series with BALB/c mice [1] (oral, 2000 mg/kg b. wt) is listed as 100%. The “maximum acute tolerance dose” value in the series with BALB/c mice [1] (oral) is listed as 1500 mg/kg b. wt. For the same compound, the “changes in general behavior and body weights” value with BALB/c mice [2] (500 mg/kg b. wt/day oral in PEG-400, 28 consecutive days) was “did not exhibit any undesirable changes”. Further, in series [3] (500 mg/kg b. wt p.o), the “bioavailability (plasma, up to 24 h)” value is “could not observe any bioavailability”. For the same compound, the “absorbed concentration in plasma” value in series [3] (1500 mg/kg b. wt p.o) is recorded as “very low concentration”. In “Aqueous solubility”, this compound showed a solubility of 250 µg/mL (≈ 597 µM).
For orientation: IC90 means the point of the concentration-response curve where the effect stands at 90%. A lower IC90 goes with greater potency. Broadly, the Cmax is the peak of the concentration-time curve. One may read the Tmax as the time at which the peak concentration occurs. A word on the half-life: it is the time in which the quantity being followed falls by half. Read a low half-life as rapid decline. On to `COc1ccc(CC(CC(=O)O)C(=O)O)cc1OC` (centres unmarked) [D8, 2-(3,4-Dimethoxybenzyl)succinic Acid], for which, at HCV NS3/4A protease, the IC50 is under 10 µM and the IC90 amounted to 50 µM. The “inhibition of trypsin activity” value against trypsin was “did not show an inhibition; also recorded: does not occur even at 250 μM”. Besides, the cellular toxicity result in the series on Huh7.5 cells is listed as “did not induce any toxicity; also recorded: no perceptible cellular toxicity”. The “reduction in HCV negative strand synthesis” value in series [4] is on record as “matching that of the inhibition by Telapravir”. Moreover, the liver histology entry in the series with BALB/c mice [1] (maximum acute tolerance dose 4000 mg/kg b. wt p.o, vs water control) is listed as “normal histoarchitecture”. The compound further came in with a death of mice in the series on BALB/c mice [1] (oral, 5000 mg/kg b. wt) of 40%. Also, in the series with BALB/c mice [1] (oral, 5250 mg/kg b. wt), the death of mice was 100%. Also, the “maximum acute tolerance dose” value in the series with BALB/c mice [1] (oral) is on record as 4000 mg/kg b. wt. Besides, in the series with BALB/c mice [1] (oral, D8 4000 vs phyllanthin 1500 mg/kg), the “tolerance dose relative to phyllanthin” value is about 2.5 times. For the same compound, the “changes in general behavior and body weights” value in the series on BALB/c mice [2] (1000 mg/kg b. wt/day oral, 28 consecutive days) is recorded as “did not exhibit any undesirable changes”. The liver histology result with BALB/c mice [2] (1000 mg/kg b. wt/day oral, 28 days) is on record as “normal histology”. Also, in series [3] (500 mg/kg p.o), the “plasma concentration after 2 h” value is listed as 595 μg mL^–1. Moreover, in series [3] (setting [5]), the Cmax was about 595 µg/mL, the Tmax was 1 h and the half-life was 2 h.
